What was measured:
CCRF-CEM = assay: Antiproliferative activity against human CCRF-CEM cells; assay type: functional
Method in brief: (§1)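 Profiled in the National Cancer Institute 60 cancer cell line screen. Reported GI50 is the concentration giving 50% growth inhibition, TGI the concentration giving total growth inhibition, and LC50 the concentration giving 50% net cell killing. Values are averages ± SEM from two independent determinations.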

HL-60(TB) = assay: Antiproliferative activity against human HL-60(TB) cells; assay type: functional
Method in brief: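 Tested in the NCI 60 human cancer cell line panel. GI50 is the concentration giving 50% growth inhibition; TGI (total growth inhibition) and LC50 (50% net cell killing) were also derived. Values are the mean ± SEM of two independent determinations.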

[1] = Antiproliferative activity against human MOLT4 cells; assay type: functional; method in brief: as §1
[2] = Antiproliferative activity against human RPMI8226 cells; assay type: functional; method in brief: as §1
SR = assay: Antiproliferative activity against human SR cells; assay type: functional
Method in brief: (§2)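 Run in the National Cancer Institute 60 cancer cell line panel. Read-outs: GI50, the concentration causing 50% growth inhibition; TGI, the concentration causing total growth inhibition; LC50, the concentration causing 50% net cell killing. Values are averages ± SEM from two independent determinations.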

[3] = Antiproliferative activity against human EKVX cells; assay type: functional; method in brief: as §1
[4] = Antiproliferative activity against human HOP92 cells; assay type: functional; method in brief: as §1
NCI-H23 = assay: Antiproliferative activity against human NCI-H23 cells; assay type: functional; method in brief: as §1
NCI-H522 = assay: Antiproliferative activity against human NCI-H522 cells; assay type: functional; method in brief: as §1
[5] = Antiproliferative activity against human COLO205 cells; assay type: functional; method in brief: as §1
HT-29 = assay: Antiproliferative activity against human HT-29 cells; assay type: functional; method in brief: as §1
SW-620 = assay: Antiproliferative activity against human SW620 cells; assay type: functional; method in brief: as §2
SF-268 = assay: Antiproliferative activity against human SF268 cells; assay type: functional; method in brief: as §1
SNB-19 = assay: Antiproliferative activity against human SNB19 cells; assay type: functional; method in brief: as §2
SNB-75 = assay: Antiproliferative activity against human SNB75 cells; assay type: functional; method in brief: as §2
[6] = Antiproliferative activity against human LOXIMVI cells; assay type: functional; details: LOX IMVI; method in brief: as §1
M14 = assay: Antiproliferative activity against human M14 cells; assay type: functional; method in brief: as §1
SK-MEL-2 = assay: Antiproliferative activity against human SK-MEL-2 cells; assay type: functional; method in brief: as §1
IGROV-1 = assay: Antiproliferative activity against human IGROV1 cells; assay type: functional; method in brief: as §1
OVCAR-3 = assay: Antiproliferative activity against human OVCAR3 cells; assay type: functional; method in brief: as §1
OVCAR-4 = assay: Antiproliferative activity against human OVCAR4 cells; assay type: functional; method in brief: as §1
OVCAR-8 = assay: Antiproliferative activity against human OVCAR8 cells; assay type: functional; method in brief: as §1
[7] = Antiproliferative activity against human NCI-ADR-RES cells; assay type: functional; method in brief: as §1
SK-OV-3 = assay: Antiproliferative activity against human SKOV3 cells; assay type: functional; method in brief: as §1
786-0 = assay: Antiproliferative activity against human 786-0 cells; assay type: functional; method in brief: as §1
A498 = assay: Antiproliferative activity against human A498 cells; assay type: functional; method in brief: as §1
ACHN = assay: Antiproliferative activity against human ACHN cells; assay type: functional; method in brief: as §1
CAKI-1 = assay: Antiproliferative activity against human Caki1 cells; assay type: functional; method in brief: as §1
[8] = Antiproliferative activity against human RXF393 cells; assay type: functional; method in brief: as §1
SN12C = assay: Antiproliferative activity against human SN12C cells; assay type: functional; method in brief: as §1
TK-10 = assay: Antiproliferative activity against human TK10 cells; assay type: functional; method in brief: as §2
UO-31 = assay: Antiproliferative activity against human UO31 cells; assay type: functional; method in brief: as §2
MCF7 = assay: Antiproliferative activity against human MCF7 cells; assay type: functional; method in brief: as §1
MDA-MB-231 = assay: Antiproliferative activity against human MDA-MB-231 cells; assay type: functional; method in brief: as §1
[9] = Antiproliferative activity against human Hs 578T cells; assay type: functional; method in brief: as §1
T47D = assay: Antiproliferative activity against human T47D cells; assay type: functional; method in brief: as §2
MDA-MB-468 = assay: Antiproliferative activity against human MDA-MB-468 cells; assay type: functional; method in brief: as §1
[10] = Half life in mouse liver microsomes; assay type: ADME
[11] = Half life in mouse plasma; assay type: ADME, cell-free
[12] = Apparent permeability of the compound from apical to basolateral side in human Caco2 cells; assay type: ADME, cell-based; details: Caco-2
[13] = Apparent permeability of the compound from basolateral to apical side in human Caco2 cells; assay type: ADME, cell-based; details: Caco-2
[14] = read-out: LC50 (the source's name)

`C[C@H](NC(=O)[C@@H]1CSSC[C@@H](NC(=O)c2nc3ccccc3cc2O)C(=O)NCC(=O)N1C)c1ccccc1` showed a GI50 (CCRF-CEM) of 1.9 µM, a TGI (CCRF-CEM) of 10.5 µM and a CC50 (CCRF-CEM; [14]) greater than 50 µM. It also gave a GI50 (HL-60(TB)) of 1.2 µM, a TGI (HL-60(TB)) of 5.1 µM and a CC50 (HL-60(TB); [14]) of 38.8 µM. For the same compound, the GI50 ([1]; MOLT-4) was 0.9 µM, the TGI ([1]; MOLT-4) was 3.3 µM and the CC50 ([1]; MOLT-4, read-out: LC50 (the source's name)) was greater than 50 µM. It also gave a GI50 ([2]; RPMI-8226) of 5.7 µM, a TGI ([2]; RPMI-8226) of 21.6 µM and a CC50 ([2]; RPMI-8226, read-out: LC50 (the source's name)) greater than 50 µM. For the same compound, the GI50 (SR) was 0.2 µM, the TGI (SR) was 1.2 µM and the CC50 (SR; [14]) was greater than 50 µM. For the same compound, the GI50 [3] was 3.8 µM, the TGI [3] was 11.8 µM and the CC50 [3, 14] was 31.4 µM. The GI50 ([4]; HOP-92) was 9.7 µM, the TGI ([4]; HOP-92) was 18.6 µM and the CC50 ([4]; HOP-92, read-out: LC50 (the source's name)) was 35.6 µM. The GI50 (NCI-H23) was 5.2 µM, the TGI (NCI-H23) was 12.6 µM and the CC50 (NCI-H23; [14]) was 29.7 µM. For the same compound, the GI50 (NCI-H522) was 3.6 µM, the TGI (NCI-H522) was 10.5 µM and the CC50 (NCI-H522; [14]) was 29.1 µM. For the same compound, the GI50 ([5]; COLO 205) was 1 µM, the TGI ([5]; COLO 205) was 2.3 µM and the CC50 ([5]; COLO 205, read-out: LC50 (the source's name)) was 7.2 µM. For the same compound, the GI50 (HT-29) was 1.2 µM, the TGI (HT-29) was 3.9 µM and the CC50 (HT-29; [14]) was 12.4 µM. The GI50 (SW-620) was 1.9 µM, the TGI (SW-620) was 6.3 µM and the CC50 (SW-620; [14]) was 33.2 µM. It also gave a GI50 (SF-268) of 0.4 µM, a TGI (SF-268) of 11.1 µM and a CC50 (SF-268; [14]) of 35.6 µM. For the same compound, the GI50 (SNB-19) was 7.3 µM, the TGI (SNB-19) was 19.5 µM and the CC50 (SNB-19; [14]) was greater than 50 µM. For the same compound, the GI50 (SNB-75) was 7.7 µM, the TGI (SNB-75) was greater than 50 µM and the CC50 (SNB-75; [14]) was greater than 50 µM. For the same compound, the GI50 [6] was 0.7 µM, the TGI [6] was 1.5 µM and the CC50 [6, 14] was 3.6 µM. The GI50 (M14) was 0.3 µM, the TGI (M14) was 10.3 µM and the CC50 (M14; [14]) was greater than 50 µM. It also gave a GI50 (SK-MEL-2) of 2.6 µM, a TGI (SK-MEL-2) of 10.1 µM and a CC50 (SK-MEL-2; [14]) of 27.1 µM. For the same compound, the GI50 (IGROV-1) was 4 µM, the TGI (IGROV-1) was 12.9 µM and the CC50 (IGROV-1; [14]) was 37.6 µM. It also gave a GI50 (OVCAR-3) of 0.6 µM, a TGI (OVCAR-3) of 1.4 µM and a CC50 (OVCAR-3; [14]) of 3.1 µM. For the same compound, the GI50 (OVCAR-4) was 8 µM, the TGI (OVCAR-4) was 18.4 µM and the CC50 (OVCAR-4; [14]) was 42.4 µM. It also gave a GI50 (OVCAR-8) of 5.2 µM, a TGI (OVCAR-8) of 17.8 µM and a CC50 (OVCAR-8; [14]) greater than 50 µM. It also gave a GI50 [7] of 11 µM, a TGI [7] greater than 50 µM and a CC50 [7, 14] greater than 50 µM. For the same compound, the GI50 (SK-OV-3) was 5.8 µM, the TGI (SK-OV-3) was 21.3 µM and the CC50 (SK-OV-3; [14]) was greater than 50 µM. It also gave a GI50 (786-0) of 2.5 µM, a TGI (786-0) of 9.8 µM and a CC50 (786-0; [14]) of 33.5 µM. It also gave a GI50 (A498) of 15 µM, a TGI (A498) of 33.5 µM and a CC50 (A498; [14]) greater than 50 µM. The GI50 (ACHN) was 4.9 µM, the TGI (ACHN) was 13 µM and the CC50 (ACHN; [14]) was 31.5 µM. It also gave a GI50 (CAKI-1) of 7.3 µM, a TGI (CAKI-1) of 18.5 µM and a CC50 (CAKI-1; [14]) of 47.4 µM. The GI50 ([8]; RXF 393) was 1.3 µM, the TGI ([8]; RXF 393) was 3.1 µM and the CC50 ([8]; RXF 393, read-out: LC50 (the source's name)) was 13 µM. It also gave a GI50 (SN12C) of 5.6 µM, a TGI (SN12C) of 14.1 µM and a CC50 (SN12C; [14]) of 35.4 µM. The GI50 (TK-10) was 8.1 µM, the TGI (TK-10) was 15.4 µM and the CC50 (TK-10; [14]) was 29.7 µM. For the same compound, the GI50 (UO-31) was 5.8 µM, the TGI (UO-31) was 13.3 µM and the CC50 (UO-31; [14]) was 30.8 µM. It also gave a GI50 (MCF7) of 0.9 µM, a TGI (MCF7) of 2.6 µM and a CC50 (MCF7; [14]) of 16.1 µM. The GI50 (MDA-MB-231) was 1.9 µM, the TGI (MDA-MB-231) was 7.9 µM and the CC50 (MDA-MB-231; [14]) was 26 µM. The GI50 [9] was 11.3 µM, the TGI [9] was 34.5 µM and the CC50 [9, 14] was greater than 50 µM. For the same compound, the GI50 (T47D) was 1.1 µM, the TGI (T47D) was 3.8 µM and the CC50 (T47D; [14]) was 24.8 µM. The GI50 (MDA-MB-468) was 6 µM, the TGI (MDA-MB-468) was 13.3 µM and the CC50 (MDA-MB-468; [14]) was 29.8 µM. It also gave a half-life [10] of 0.45 h, a half-life [11] of 4.9 h and a Papp A→B [12] of 0.011 ×10⁻⁶ cm/s. For the same compound, the Papp B→A [13] was 0.062 ×10⁻⁶ cm/s.
